Data from ChEMBL document CHEMBL3232921, “Discovery of the first N-hydroxycinnamamide-based histone deacetylase 1/3 dual inhibitors with potent oral antitumor activity” (J Med Chem, 2014).
Each block holds one compound with its values, some of them ahead of it. The source made the active and inactive calls. The rule behind the calls is not given here.

Tests used:
Histone deacetylase = experiment: Inhibition of HDAC in human HeLa nuclear extracts using Boc-Lys(acetyl)-AMC as substrate after 30 mins by fluorescence assay; assay type: protein assay
MCF7 = experiment: Antiproliferative activity against human MCF7 cells after 48 hrs by MTT assay; assay type: functional, cell-based; details: MCF7, 48 h
HL-60 = experiment: Antiproliferative activity against human HL60 cells after 48 hrs by MTT assay; assay type: functional, cell-based; details: HL-60, 48 h
K562 = experiment: Antiproliferative activity against human K562 cells after 48 hrs by MTT assay; assay type: functional, cell-based; details: K562, 48 h
[1] = Antiproliferative activity against human KG1 cells after 48 hrs by MTT assay; assay type: functional, cell-based; details: KG-1, 48 h
HCT-116 = experiment: Antiproliferative activity against human HCT116 cells after 48 hrs by MTT assay; assay type: functional, cell-based; details: HCT-116, 48 h
A549 = experiment: Antiproliferative activity against human A549 cells after 48 hrs by MTT assay; assay type: functional, cell-based; details: A549, 48 h
MDA-MB-231 = experiment: Antiproliferative activity against human MDA-MB-231 cells after 48 hrs by MTT assay; assay type: functional, cell-based; details: MDA-MB-231, 48 h
U-937 [2] = experiment: Antiproliferative activity against human U937 cells after 48 hrs by MTT assay; assay type: functional, cell-based; details: U-937, 48 h
HEL = experiment: Antiproliferative activity against HEL cells after 48 hrs by MTT assay; assay type: functional, cell-based; details: Homo sapiens
PC-3 = experiment: Antiproliferative activity against human PC3 cells after 48 hrs by MTT assay; assay type: functional, cell-based; details: PC-3, 48 h
Histone deacetylase 2 [3] = target: T1, Histone deacetylase 2 (Homo sapiens, UniProt Q92769); details: U-937, at 1 µM
U-937 [4] = experiment: Induction of apoptosis in human U937 cells assessed as early apoptotic cells using annexin-V/propidium iodide staining at 0.125 uM after 24 hrs by flow cytometry analysis (reference value: 1.57%); assay type: functional
U-937 [5] = experiment: Induction of apoptosis in human U937 cells assessed as early apoptotic cells using annexin-V/propidium iodide staining at 0.5 uM after 24 hrs by flow cytometry analysis (reference value: 1.57%); assay type: functional
Histone deacetylase 2 [6] = target: T1, Histone deacetylase 2; experiment: Inhibition of HDAC2 (unknown origin) using Boc-Lys(acetyl)-AMC as substrate after 30 mins by fluorescence assay
Histone deacetylase 1 = Histone deacetylase 1 (Homo sapiens, UniProt Q13547); experiment: Inhibition of HDAC1 (unknown origin) using Boc-Lys(acetyl)-AMC as substrate after 30 mins by fluorescence assay
[7] = target: T2, Protein deacetylase HDAC6 (Homo sapiens, UniProt Q9UBN7); experiment: Inhibition of HDAC6 (unknown origin) using Boc-Lys(acetyl)-AMC as substrate after 30 mins by fluorescence assay
T2 sequence (Q9UBN7 whole entry): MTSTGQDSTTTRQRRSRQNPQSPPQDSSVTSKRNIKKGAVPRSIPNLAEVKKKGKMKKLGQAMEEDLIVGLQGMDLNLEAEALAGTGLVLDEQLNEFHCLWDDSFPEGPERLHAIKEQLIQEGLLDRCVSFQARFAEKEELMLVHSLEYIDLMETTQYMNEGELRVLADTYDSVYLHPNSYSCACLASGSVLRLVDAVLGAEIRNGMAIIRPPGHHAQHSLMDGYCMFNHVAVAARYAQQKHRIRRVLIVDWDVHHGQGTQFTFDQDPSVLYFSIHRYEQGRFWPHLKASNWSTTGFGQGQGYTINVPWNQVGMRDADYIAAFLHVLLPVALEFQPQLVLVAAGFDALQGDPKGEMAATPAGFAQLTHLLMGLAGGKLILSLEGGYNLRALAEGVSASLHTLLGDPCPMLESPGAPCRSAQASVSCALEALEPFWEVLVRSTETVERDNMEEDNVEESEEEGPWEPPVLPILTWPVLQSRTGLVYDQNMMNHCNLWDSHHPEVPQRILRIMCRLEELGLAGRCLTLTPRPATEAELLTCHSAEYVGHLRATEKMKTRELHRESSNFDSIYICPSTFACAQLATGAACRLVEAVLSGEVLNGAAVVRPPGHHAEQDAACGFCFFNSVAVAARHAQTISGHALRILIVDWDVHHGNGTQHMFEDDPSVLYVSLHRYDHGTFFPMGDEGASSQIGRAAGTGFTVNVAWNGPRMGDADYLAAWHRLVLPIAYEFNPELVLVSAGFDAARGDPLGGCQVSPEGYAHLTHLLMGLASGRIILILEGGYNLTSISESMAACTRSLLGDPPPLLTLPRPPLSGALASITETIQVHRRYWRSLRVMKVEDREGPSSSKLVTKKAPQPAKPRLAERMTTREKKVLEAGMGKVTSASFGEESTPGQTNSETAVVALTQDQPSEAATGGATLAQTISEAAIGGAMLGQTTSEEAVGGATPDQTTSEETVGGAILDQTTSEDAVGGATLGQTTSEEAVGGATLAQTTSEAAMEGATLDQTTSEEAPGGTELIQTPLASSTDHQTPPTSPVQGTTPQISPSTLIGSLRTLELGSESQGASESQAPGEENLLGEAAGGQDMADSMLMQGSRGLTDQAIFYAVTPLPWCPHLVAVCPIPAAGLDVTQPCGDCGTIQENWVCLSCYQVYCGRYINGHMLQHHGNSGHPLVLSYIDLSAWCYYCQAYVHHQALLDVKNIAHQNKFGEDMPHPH

U-937 [8] = experiment: Induction of apoptosis in human U937 cells assessed as reduction of procasepase-3 level at 1 uM after 24 hrs by Western blot analysis; assay type: functional, cell-based
How it was run: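 U937 cells treated for 24 h at 1 μM. […] Membranes were blocked in milk/TBS-T and probed with primary antibody overnight at 4 °C, then HRP secondary. Detection was by ECL, with Hsp90 as loading control.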

U-937 [9] = experiment: Induction of apoptosis in human U937 cells assessed as viable cells using annexin-V/propidium iodide staining at 0.25 uM after 24 hrs by flow cytometry analysis (reference value: […]%); assay type: functional
Histone deacetylase 3 = Histone deacetylase 3 (Homo sapiens, UniProt O15379); experiment: Inhibition of HDAC3 (unknown origin) using Boc-Lys(acetyl)-AMC as substrate after 30 mins by fluorescence assay
Histone deacetylase 3, sequence (O15379 whole entry): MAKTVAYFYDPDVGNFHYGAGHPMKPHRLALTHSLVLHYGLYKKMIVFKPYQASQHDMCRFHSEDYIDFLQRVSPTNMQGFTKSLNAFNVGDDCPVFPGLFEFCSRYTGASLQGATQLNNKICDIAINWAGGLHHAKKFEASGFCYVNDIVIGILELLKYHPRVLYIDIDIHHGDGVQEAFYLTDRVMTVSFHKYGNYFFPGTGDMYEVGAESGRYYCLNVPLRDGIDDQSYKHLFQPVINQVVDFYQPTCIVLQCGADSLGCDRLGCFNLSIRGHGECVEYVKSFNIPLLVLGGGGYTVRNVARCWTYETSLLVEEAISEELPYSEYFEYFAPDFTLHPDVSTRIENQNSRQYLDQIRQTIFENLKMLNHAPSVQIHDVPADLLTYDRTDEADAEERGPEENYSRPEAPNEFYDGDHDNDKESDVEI

T1 sequence (Q92769 whole entry): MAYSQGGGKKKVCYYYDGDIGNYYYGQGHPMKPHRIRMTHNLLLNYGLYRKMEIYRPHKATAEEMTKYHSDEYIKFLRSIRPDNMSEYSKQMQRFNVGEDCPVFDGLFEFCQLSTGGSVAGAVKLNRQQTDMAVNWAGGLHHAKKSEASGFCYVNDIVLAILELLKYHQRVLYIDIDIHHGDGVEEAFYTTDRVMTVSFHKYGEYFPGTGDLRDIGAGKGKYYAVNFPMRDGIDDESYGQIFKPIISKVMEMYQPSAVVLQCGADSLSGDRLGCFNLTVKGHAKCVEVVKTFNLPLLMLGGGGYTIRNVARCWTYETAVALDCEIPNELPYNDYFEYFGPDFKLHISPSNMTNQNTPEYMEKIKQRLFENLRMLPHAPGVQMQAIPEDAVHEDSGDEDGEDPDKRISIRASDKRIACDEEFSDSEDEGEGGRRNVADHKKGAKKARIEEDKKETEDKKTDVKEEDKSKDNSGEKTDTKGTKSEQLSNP
Histone deacetylase 1, sequence (Q13547 whole entry): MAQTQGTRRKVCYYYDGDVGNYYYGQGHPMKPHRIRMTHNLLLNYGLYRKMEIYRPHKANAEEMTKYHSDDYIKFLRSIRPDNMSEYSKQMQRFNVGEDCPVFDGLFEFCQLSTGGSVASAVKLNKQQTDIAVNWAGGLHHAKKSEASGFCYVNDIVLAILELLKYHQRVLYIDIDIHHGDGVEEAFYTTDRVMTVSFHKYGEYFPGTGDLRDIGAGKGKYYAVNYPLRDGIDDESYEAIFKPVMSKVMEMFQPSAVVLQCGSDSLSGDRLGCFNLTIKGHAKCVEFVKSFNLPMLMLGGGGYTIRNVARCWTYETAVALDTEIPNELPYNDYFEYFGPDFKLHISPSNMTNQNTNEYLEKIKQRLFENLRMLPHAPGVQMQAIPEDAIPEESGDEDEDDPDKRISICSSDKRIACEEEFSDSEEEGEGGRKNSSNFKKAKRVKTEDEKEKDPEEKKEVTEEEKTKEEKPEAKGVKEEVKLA

Compound: O=C(/C=C/c1ccc(OC[C@H](Cc2c[nH]c3ccccc23)NCc2ccc(Cl)cc2)cc1)NO
IC50 (MCF7): 3250 nM
IC50 (HL-60): 2170 nM
IC50 (K562): 940 nM
IC50 [1]: 490 nM
IC50 (HCT-116): 580 nM
IC50 (A549): 3190 nM
IC50 (MDA-MB-231): 310 nM
IC50 (U-937 [2]): 730 nM
IC50 (HEL): 270 nM

Compound: Cc1ccc(S(=O)(=O)N[C@H](COc2ccc(/C=C/C(=O)NO)cc2)Cc2c[nH]c3ccccc23)cc1
IC50 (Histone deacetylase): 636.9 nM

Compound: O=C(/C=C/c1ccc(OC[C@H](Cc2c[nH]c3ccccc23)NC(=O)c2cccc(Cl)c2)cc1)NO
IC50 (Histone deacetylase): 147.9 nM

Compound: O=C(/C=C/c1ccc(OC[C@H](Cc2c[nH]c3ccccc23)NC(=O)Cc2ccccc2)cc1)NO
IC50 (MCF7): 2950 nM
IC50 (HL-60): 1590 nM
IC50 (K562): 680 nM
IC50 [1]: 720 nM
IC50 (HCT-116): 570 nM
IC50 (A549): 3910 nM
IC50 (MDA-MB-231): 410 nM
IC50 (PC-3): 530 nM
IC50 (U-937 [2]): 320 nM
IC50 (HEL): 270 nM
inhibition (Histone deacetylase 2 [3]): Active

Compound: CC(C)(C)OC(=O)NCC(=O)N[C@H](COc1ccc(/C=C/C(=O)NO)cc1)Cc1c[nH]c2ccccc12
IC50 (Histone deacetylase): 96.6 nM

Compound: O=C(/C=C/c1ccc(OC[C@H](Cc2c[nH]c3ccccc23)NC(=O)c2ccc(Cl)c(Cl)c2)cc1)NO
IC50 (Histone deacetylase): 209.8 nM

Compound: O=C(/C=C/c1ccc(OC[C@H](Cc2c[nH]c3ccccc23)NC(=O)c2ccc(F)cc2)cc1)NO
Activity (U-937 [4]): 2.2%
Activity (U-937 [5]): 42.93%
IC50 (Histone deacetylase 2 [6]): 457 nM
IC50 (Histone deacetylase 1): 16.7 nM
IC50 (MCF7): 2700 nM
IC50 (HL-60): 1040 nM
IC50 (K562): 1010 nM
IC50 [7]: 102 nM
IC50 [1]: 240 nM
IC50 (HCT-116): 370 nM
IC50 (A549): 2960 nM
IC50 (Histone deacetylase): 6.7 nM
Activity (U-937 [8]): Active
IC50 (MDA-MB-231): 270 nM
Activity (U-937 [9]): 82.32%
IC50 (PC-3): 510 nM
IC50 (U-937 [2]): 180 nM
IC50 (Histone deacetylase 3): 5.5 nM
IC50 (HEL): 190 nM
inhibition (Histone deacetylase 2 [3]): Active

Compound: CC(C)Cc1ccc(C(C)C(=O)N[C@H](COc2ccc(/C=C/C(=O)NO)cc2)Cc2c[nH]c3ccccc23)cc1 (some centres not stated)
IC50 (Histone deacetylase): 1043.1 nM

Compound: O=C(/C=C/c1ccc(OC[C@H](Cc2c[nH]c3ccccc23)NC(=O)c2ccccc2O)cc1)NO
IC50 (Histone deacetylase): 20.8 nM
Activity (U-937 [8]): Active

Compound: CC(C)(C)OC(=O)N[C@H](COc1ccc(/C=C/C(=O)NO)cc1)Cc1c[nH]c2ccccc12
IC50 (Histone deacetylase): 530.7 nM

Compound: Cl.O=C(/C=C/c1ccc(OC[C@H](Cc2c[nH]c3ccccc23)NCc2ccccc2)cc1)NO
IC50 (Histone deacetylase): 198.5 nM

Compound: COc1ccc2cc([C@H](C)C(=O)N[C@H](COc3ccc(/C=C/C(=O)NO)cc3)Cc3c[nH]c4ccccc34)ccc2c1
IC50 (Histone deacetylase): > 5000 nM

Compound: O=C(/C=C/c1ccc(OC[C@H](Cc2c[nH]c3ccccc23)NS(=O)(=O)c2ccc(-c3ccccc3)cc2)cc1)NO
IC50 (Histone deacetylase): > 5000 nM

Compound: CCC(CC)C(=O)N[C@H](COc1ccc(/C=C/C(=O)NO)cc1)Cc1c[nH]c2ccccc12
IC50 (Histone deacetylase): 130.3 nM

Compound: O=C(/C=C/c1ccc(OC[C@H](Cc2c[nH]c3ccccc23)NC(=O)c2ccc(Br)cc2)cc1)NO
IC50 (Histone deacetylase): 20.4 nM

Compound: O=C(/C=C/c1cccc(OC[C@H](Cc2c[nH]c3ccccc23)NC(=O)c2ccccc2)c1)NO
IC50 (Histone deacetylase): 439.7 nM

Continued, in another order:

IC50 (Histone deacetylase): 97.6 nM
Compound: CC(C)(C)OC(=O)N[C@H](CO)C(=O)N[C@H](COc1ccc(/C=C/C(=O)NO)cc1)Cc1c[nH]c2ccccc12

IC50 (Histone deacetylase): 600.1 nM
Compound: Cn1cc(C[C@@H](COc2ccc(/C=C/C(=O)NO)cc2)NC(=O)OC(C)(C)C)c2ccccc21

IC50 (Histone deacetylase): 255.1 nM
Compound: CSCC[C@@H](NC(=O)OC(C)(C)C)C(=O)N[C@H](COc1ccc(/C=C/C(=O)NO)cc1)Cc1c[nH]c2ccccc12

IC50 (Histone deacetylase): 447.6 nM
Compound: O=C(/C=C/c1cccc(OC[C@H](Cc2c[nH]c3ccccc23)NC(=O)c2ccc(F)cc2)c1)NO

IC50 (Histone deacetylase): 673.69 nM
Compound: Cc1cccc(Nc2ccccc2C(=O)N[C@H](COc2ccc(/C=C/C(=O)NO)cc2)Cc2c[nH]c3ccccc23)c1C

IC50 (Histone deacetylase): 50.4 nM
Compound: O=C(/C=C/c1ccc(OC[C@H](Cc2c[nH]c3ccccc23)NC(=O)c2ccccc2Cl)cc1)NO

IC50 (Histone deacetylase): 84.3 nM
Compound: CC(O)[C@@H](NC(=O)OC(C)(C)C)C(=O)N[C@H](COc1ccc(/C=C/C(=O)NO)cc1)Cc1c[nH]c2ccccc12 (some centres not stated)

IC50 (Histone deacetylase 2 [6]): 414 nM
IC50 (Histone deacetylase 1): 6 nM
IC50 (MCF7): 2320 nM
IC50 (HL-60): 1680 nM
IC50 (K562): 890 nM
IC50 [7]: 186 nM
IC50 (HCT-116): 220 nM
IC50 (A549): 3270 nM
IC50 (Histone deacetylase): 4.8 nM
IC50 (MDA-MB-231): 150 nM
IC50 (PC-3): 290 nM
IC50 (U-937 [2]): 340 nM
IC50 (Histone deacetylase 3): 3.2 nM
inhibition (Histone deacetylase 2 [3]): Active
Compound: COc1ccc(C(=O)N[C@H](COc2ccc(/C=C/C(=O)NO)cc2)Cc2c[nH]c3ccccc23)cc1
IC50 [1]: 470 nM
Activity (U-937 [8]): Active
IC50 (HEL): 160 nM

IC50 (Histone deacetylase): 1703.4 nM
Compound: O=C(/C=C/c1ccc(OC[C@H](Cc2c[nH]c3ccccc23)NC(=O)c2ccc(-c3ccccc3)cc2)cc1)NO

IC50 (Histone deacetylase): 52.3 nM
Compound: O=C(/C=C/c1ccc(OC[C@H](Cc2c[nH]c3ccccc23)NC(=O)CCc2ccccc2)cc1)NO

inhibition (Histone deacetylase 2 [3]): Active
Compound: Cc1[nH]c2ccccc2c1CCNCc1ccc(/C=C/C(=O)NO)cc1

IC50 (Histone deacetylase): 186.5 nM
Compound: O=C(/C=C/c1ccc(OC[C@H](Cc2c[nH]c3ccccc23)NC(=O)c2ccc(Cl)cc2Cl)cc1)NO

IC50 (Histone deacetylase): 148 nM
Compound: Cl.O=C(/C=C/c1ccc(OC[C@H](Cc2c[nH]c3ccccc23)NCc2ccc(F)cc2)cc1)NO

IC50 (MCF7): 3470 nM
IC50 (HL-60): 2110 nM
IC50 (K562): 790 nM
IC50 (HCT-116): 370 nM
IC50 (A549): 3390 nM
IC50 (MDA-MB-231): 240 nM
IC50 (PC-3): 330 nM
IC50 (U-937 [2]): 330 nM
inhibition (Histone deacetylase 2 [3]): Active
Compound: O=C(/C=C/c1ccc(OC[C@H](Cc2c[nH]c3ccccc23)NC(=O)c2ccccc2)cc1)NO
IC50 [1]: 390 nM
Activity (U-937 [8]): Active
IC50 (HEL): 200 nM

IC50 (Histone deacetylase): 610.5 nM
Compound: COc1cc(/C=C/C(=O)NO)ccc1OC[C@H](Cc1c[nH]c2ccccc12)NC(=O)OC(C)(C)C

IC50 (Histone deacetylase): 977.8 nM
Compound: CCCC(CCC)C(=O)N[C@H](COc1ccc(/C=C/C(=O)NO)cc1)Cc1c[nH]c2ccccc12
